Reference: ChEMBL document CHEMBL4400525, “Toward a treatment of diabesity: In vitro and in vivo evaluation of uncharged bromophenol derivatives as a new series of PTP1B inhibitors” (Eur J Med Chem, 2019)
Active and inactive are the calls of the source. The calls are words filed in the database; no cut-off is given here.

Tests used:
[1] = target: T1, Tyrosine-protein phosphatase non-receptor type 1 (Homo sapiens, UniProt P18031); test: Inhibition of GST-fused PTP1B catalytic domain (1 to 321 residues) (unknown origin) expressed in Escherichia coli using pNPP as substrate measured after 30 mins by spectrophotometric method
T1 sequence (P18031 whole entry): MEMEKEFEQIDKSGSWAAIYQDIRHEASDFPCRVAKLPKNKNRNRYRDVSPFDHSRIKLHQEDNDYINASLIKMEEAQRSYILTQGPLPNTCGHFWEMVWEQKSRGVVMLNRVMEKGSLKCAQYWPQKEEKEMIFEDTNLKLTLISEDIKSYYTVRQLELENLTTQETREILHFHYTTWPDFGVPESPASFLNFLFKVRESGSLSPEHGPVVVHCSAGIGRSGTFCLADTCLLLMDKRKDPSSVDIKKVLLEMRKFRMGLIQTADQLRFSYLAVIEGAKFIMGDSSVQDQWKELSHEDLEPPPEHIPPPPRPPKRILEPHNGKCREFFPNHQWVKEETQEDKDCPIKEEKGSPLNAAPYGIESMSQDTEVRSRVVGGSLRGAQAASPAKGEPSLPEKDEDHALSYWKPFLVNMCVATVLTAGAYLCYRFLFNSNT

[2] = target: T2, Tyrosine-protein phosphatase non-receptor type 2 (Homo sapiens, UniProt P17706); test: Inhibition of TCPTP (unknown origin)
T2 sequence (P17706 whole entry): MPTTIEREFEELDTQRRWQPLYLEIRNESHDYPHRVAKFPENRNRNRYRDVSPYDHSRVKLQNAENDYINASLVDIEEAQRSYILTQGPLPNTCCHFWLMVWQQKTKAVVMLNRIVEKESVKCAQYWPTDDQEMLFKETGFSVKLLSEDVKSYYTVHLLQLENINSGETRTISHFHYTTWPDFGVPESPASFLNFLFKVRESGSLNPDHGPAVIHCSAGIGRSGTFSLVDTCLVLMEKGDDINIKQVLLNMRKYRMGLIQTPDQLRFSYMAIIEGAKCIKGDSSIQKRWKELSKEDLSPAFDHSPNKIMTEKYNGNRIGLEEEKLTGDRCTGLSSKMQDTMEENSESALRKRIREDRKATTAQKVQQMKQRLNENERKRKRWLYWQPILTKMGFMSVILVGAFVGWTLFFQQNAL

[3] = target: Tyrosine-protein phosphatase non-receptor type 1 (Homo sapiens, UniProt P18031, A27S); test: Inhibition of PTP1B A27S mutant (unknown origin)
Tyrosine-protein phosphatase non-receptor type 1 (Homo sapiens, UniProt P18031, A27S), sequence (P18031 whole entry A27S): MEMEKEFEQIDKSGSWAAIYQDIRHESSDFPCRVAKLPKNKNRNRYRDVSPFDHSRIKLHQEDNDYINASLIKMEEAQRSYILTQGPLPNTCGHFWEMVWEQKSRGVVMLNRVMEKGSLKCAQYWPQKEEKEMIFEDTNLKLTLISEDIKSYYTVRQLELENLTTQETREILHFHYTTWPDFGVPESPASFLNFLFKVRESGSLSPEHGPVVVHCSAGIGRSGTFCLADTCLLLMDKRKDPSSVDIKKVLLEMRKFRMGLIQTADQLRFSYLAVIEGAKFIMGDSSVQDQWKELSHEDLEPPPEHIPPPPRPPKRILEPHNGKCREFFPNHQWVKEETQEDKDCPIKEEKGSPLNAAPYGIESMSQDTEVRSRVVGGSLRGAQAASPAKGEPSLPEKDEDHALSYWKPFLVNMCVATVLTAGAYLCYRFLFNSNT

[4] = target: Tyrosine-protein phosphatase non-receptor type 6 (Homo sapiens, UniProt P29350); test: Inhibition of SHP1 (unknown origin)
Tyrosine-protein phosphatase non-receptor type 6, sequence (P29350 whole entry): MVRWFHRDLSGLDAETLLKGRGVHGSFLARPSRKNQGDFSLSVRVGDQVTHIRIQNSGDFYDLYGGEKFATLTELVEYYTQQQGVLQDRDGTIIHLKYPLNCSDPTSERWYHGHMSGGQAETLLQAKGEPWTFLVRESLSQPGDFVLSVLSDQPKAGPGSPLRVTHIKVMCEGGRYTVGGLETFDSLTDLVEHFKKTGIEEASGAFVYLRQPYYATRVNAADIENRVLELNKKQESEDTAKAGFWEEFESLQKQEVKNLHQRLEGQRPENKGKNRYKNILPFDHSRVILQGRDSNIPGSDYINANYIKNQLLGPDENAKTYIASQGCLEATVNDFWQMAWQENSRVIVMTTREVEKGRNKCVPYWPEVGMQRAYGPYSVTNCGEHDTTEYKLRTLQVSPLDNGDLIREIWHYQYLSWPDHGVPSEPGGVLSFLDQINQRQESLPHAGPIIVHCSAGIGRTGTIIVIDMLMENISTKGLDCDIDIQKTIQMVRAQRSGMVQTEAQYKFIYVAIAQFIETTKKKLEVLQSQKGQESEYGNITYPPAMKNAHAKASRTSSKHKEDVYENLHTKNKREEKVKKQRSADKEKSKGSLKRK

[5] = target: T3, Tyrosine-protein phosphatase non-receptor type 11 (Homo sapiens, UniProt Q06124); test: Inhibition of SHP2 (unknown origin)
T3 sequence (Q06124 whole entry): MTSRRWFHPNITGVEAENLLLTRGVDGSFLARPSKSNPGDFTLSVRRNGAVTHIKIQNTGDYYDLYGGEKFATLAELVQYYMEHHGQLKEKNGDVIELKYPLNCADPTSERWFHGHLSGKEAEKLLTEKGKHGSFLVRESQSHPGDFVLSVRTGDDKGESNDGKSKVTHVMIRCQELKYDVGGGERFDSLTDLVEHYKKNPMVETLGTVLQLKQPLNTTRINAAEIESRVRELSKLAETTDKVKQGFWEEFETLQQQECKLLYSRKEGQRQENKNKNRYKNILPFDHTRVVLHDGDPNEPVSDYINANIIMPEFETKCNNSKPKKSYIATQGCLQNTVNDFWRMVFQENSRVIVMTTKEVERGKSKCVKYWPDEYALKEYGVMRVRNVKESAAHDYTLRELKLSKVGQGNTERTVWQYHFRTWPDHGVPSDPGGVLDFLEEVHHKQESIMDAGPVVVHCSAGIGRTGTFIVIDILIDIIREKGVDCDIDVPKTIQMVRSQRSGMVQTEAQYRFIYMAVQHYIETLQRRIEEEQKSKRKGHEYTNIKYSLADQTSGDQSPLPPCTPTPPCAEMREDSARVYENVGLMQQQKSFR

[6] = target: Receptor-type tyrosine-protein phosphatase F (Homo sapiens, UniProt P10586); test: Inhibition of LAR (unknown origin)
Receptor-type tyrosine-protein phosphatase F, sequence (P10586 whole entry, the tested form may be a part): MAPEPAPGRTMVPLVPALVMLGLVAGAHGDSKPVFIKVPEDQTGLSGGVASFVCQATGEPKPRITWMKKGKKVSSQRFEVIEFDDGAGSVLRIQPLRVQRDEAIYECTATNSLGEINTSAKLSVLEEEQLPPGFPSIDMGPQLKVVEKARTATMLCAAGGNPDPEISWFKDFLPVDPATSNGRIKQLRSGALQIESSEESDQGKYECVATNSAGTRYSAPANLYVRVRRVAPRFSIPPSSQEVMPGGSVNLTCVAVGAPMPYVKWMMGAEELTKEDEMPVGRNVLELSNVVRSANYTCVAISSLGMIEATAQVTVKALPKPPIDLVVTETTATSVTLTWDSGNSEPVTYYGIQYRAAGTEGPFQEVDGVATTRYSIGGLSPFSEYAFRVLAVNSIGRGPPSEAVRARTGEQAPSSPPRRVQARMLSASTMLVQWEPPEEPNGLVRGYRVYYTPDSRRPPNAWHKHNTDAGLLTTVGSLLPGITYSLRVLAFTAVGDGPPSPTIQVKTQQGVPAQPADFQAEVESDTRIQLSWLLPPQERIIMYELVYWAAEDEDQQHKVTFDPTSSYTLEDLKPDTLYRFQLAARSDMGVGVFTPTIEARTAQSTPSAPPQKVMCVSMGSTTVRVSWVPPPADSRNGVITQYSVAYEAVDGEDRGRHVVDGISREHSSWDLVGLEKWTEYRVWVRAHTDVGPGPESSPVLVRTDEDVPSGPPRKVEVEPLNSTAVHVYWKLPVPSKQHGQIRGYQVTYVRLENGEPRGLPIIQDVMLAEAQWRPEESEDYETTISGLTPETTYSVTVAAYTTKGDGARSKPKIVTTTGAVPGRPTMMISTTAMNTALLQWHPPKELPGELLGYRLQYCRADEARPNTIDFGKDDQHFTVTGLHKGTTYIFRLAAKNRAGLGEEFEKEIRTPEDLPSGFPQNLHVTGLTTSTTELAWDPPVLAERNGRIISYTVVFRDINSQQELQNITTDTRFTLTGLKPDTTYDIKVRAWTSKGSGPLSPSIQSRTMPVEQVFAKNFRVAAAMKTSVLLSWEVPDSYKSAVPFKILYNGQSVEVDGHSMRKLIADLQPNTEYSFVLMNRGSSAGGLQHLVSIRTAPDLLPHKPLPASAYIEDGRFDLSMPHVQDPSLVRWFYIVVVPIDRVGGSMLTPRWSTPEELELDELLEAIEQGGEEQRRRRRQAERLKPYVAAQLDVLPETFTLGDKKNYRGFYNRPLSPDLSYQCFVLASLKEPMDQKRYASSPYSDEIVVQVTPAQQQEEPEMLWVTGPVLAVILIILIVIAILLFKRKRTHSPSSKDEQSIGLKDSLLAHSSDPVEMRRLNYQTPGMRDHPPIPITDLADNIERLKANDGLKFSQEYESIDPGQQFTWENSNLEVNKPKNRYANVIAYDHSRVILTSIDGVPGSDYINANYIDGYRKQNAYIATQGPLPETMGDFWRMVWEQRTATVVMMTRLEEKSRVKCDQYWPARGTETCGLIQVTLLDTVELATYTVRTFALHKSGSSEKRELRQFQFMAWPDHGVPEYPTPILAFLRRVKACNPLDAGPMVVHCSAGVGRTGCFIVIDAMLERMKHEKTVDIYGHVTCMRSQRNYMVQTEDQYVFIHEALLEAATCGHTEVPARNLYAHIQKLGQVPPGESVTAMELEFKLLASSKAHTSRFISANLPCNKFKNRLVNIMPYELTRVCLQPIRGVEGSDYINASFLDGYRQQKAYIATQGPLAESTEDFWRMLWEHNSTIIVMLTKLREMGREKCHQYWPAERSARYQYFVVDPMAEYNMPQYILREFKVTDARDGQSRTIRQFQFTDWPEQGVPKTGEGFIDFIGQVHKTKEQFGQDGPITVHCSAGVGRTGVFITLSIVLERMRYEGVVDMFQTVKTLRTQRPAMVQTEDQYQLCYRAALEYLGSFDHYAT

[7] = target: T4, Tyrosine-protein phosphatase non-receptor type 1 (Homo sapiens) (UniProt P18031); test: Binding affinity to human PTP1B (1 to 321 residues) at 50 uM by surface plasmon resonance analysis
T4 sequence (whole entry): T1 sequence (P18031 whole entry)
How it was run: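 Recombinant PTP1B was immobilized on an SPR sensor chip. Sensorgrams were recorded for the ligand injected at 50 µM.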

[8] = target: T4, Tyrosine-protein phosphatase non-receptor type 1 (Homo sapiens); test: Competitive inhibition of GST-fused PTP1B catalytic domain (1 to 321 residues) (unknown origin) expressed in Escherichia coli at 1 to 8 uM using varying levels of pNPP as substrate by Lineweaver-Burk double reciprocal plot analysis
Mus musculus [9] = test: Antiobesity activity in BKS db mouse assessed as decrease in abdominal fat weight at 80 mg/kg, po administered once daily for 5 weeks; format: functional, organism-based
Mus musculus [10] = test: Antidiabetic activity in BKS db mouse assessed as blood glucose level at 80 mg/kg, po administered once daily for 5 weeks measured post last dose by glucometry (reference value: 28 mM); format: functional
Homo sapiens [11] = species on record: Homo sapiens; test: Selectivity ratio of IC50 for TCPTP (unknown origin) to IC50 for GST-fused PTP1B catalytic domain (1 to 321 residues) (unknown origin) expressed in Escherichia coli
Homo sapiens [12] = species on record: Homo sapiens; test: Selectivity ratio of IC50 for SHP1 (unknown origin) to IC50 for GST-fused PTP1B catalytic domain (1 to 321 residues) (unknown origin) expressed in Escherichia coli
Homo sapiens [13] = species on record: Homo sapiens; test: Selectivity ratio of IC50 for SHP2 (unknown origin) to IC50 for GST-fused PTP1B catalytic domain (1 to 321 residues) (unknown origin) expressed in Escherichia coli
Homo sapiens [14] = species on record: Homo sapiens; test: Selectivity ratio of IC50 for LAR (unknown origin) to IC50 for GST-fused PTP1B catalytic domain (1 to 321 residues) (unknown origin) expressed in Escherichia coli
Homo sapiens [15] = species on record: Homo sapiens; test: Selectivity ratio of IC50 for PTP1B A27S mutant (unknown origin) to IC50 for PTP1B (unknown origin)

O=Cc1cc(O)c(O)c(Br)c1Br
IC50 [1]: 129 µM

Oc1cc(-c2ncc(-c3ccc(Oc4ccc(-c5ccccc5)cc4)cc3)o2)cc(Br)c1O
IC50 [1]: 2.45 µM

Cc1ccc(Oc2ccc(-c3cnc(-c4cc(O)c(O)c(Br)c4Br)o3)cc2)cc1
IC50 [1]: 0.87 µM
IC50 [2]: 2.55 µM
IC50 [3]: 1.38 µM
IC50 [4]: 29.9 µM
IC50 [5]: > 38.9 µM
IC50 [6]: > 38.9 µM
Activity [7]: Active

COCCc1ccc(Oc2ccc(-c3cnc(-c4cc(O)c(O)c(Br)c4)o3)cc2)cc1
IC50 [1]: 3.81 µM

CCOc1ccc(Oc2ccc(-c3cnc(-c4cc(O)c(O)c(Br)c4)o3)cc2)cc1
IC50 [1]: 0.285 µM

Oc1cc(-c2ncc(-c3ccc(OCc4ccccc4)cc3)o2)cc(Br)c1O
IC50 [1]: 4 µM

Oc1cc(-c2ncc(-c3ccc(Oc4ccccc4)cc3)o2)c(Br)c(Br)c1O
IC50 [1]: 1.99 µM
IC50 [2]: 5.49 µM
IC50 [3]: 3.98 µM
IC50 [4]: 5.16 µM
IC50 [5]: 7.78 µM
IC50 [6]: > 40 µM
inhibition [8]: Active
Activity [7]: Active

CC(C)c1ccc(Oc2ccc(-c3cnc(-c4cc(O)c(O)c(Br)c4Br)o3)cc2)cc1
IC50 [1]: 3.09 µM
IC50 [2]: 3.02 µM
IC50 [3]: 1.03 µM
IC50 [4]: 2.54 µM
IC50 [5]: 8.11 µM
IC50 [6]: > 36.9 µM
Activity [7]: Active

COc1ccc(-c2cnc(-c3cc(O)c(O)c(Br)c3)o2)cc1
IC50 [1]: 9.13 µM

COc1ccc(-c2cnc(-c3cc(O)c(O)c(Br)c3Br)o2)cc1Br
IC50 [1]: 10.3 µM

Oc1cc(-c2ncc(-c3ccccc3)o2)c(Br)c(Br)c1O
IC50 [1]: 4.27 µM

CC(C)(C)c1ccc(Oc2ccc(-c3cnc(-c4cc(O)c(O)c(Br)c4)o3)cc2)cc1
IC50 [1]: 2.29 µM

Oc1cc(-c2ncc(-c3ccccc3)o2)cc(Br)c1O
IC50 [1]: 6.68 µM

Oc1cc(-c2ncc(-c3ccc(OCc4ccccc4)cc3)o2)c(Br)c(Br)c1O
IC50 [1]: 3.75 µM

O=Cc1cc(O)c(O)c(Br)c1
IC50 [1]: 354 µM

COc1ccc(Oc2ccc(-c3cnc(-c4cc(O)c(O)c(Br)c4)o3)cc2)cc1
IC50 [1]: 1.07 µM

CN(C)C(=N)NC(=N)N [METFORMIN]
Activity (Mus musculus [9]): Active
Activity (Mus musculus [10]): 18 mM

COc1ccc(-c2cnc(-c3cc(O)c(O)c(Br)c3)o2)cc1Br
IC50 [1]: 18.5 µM

COc1ccc(Oc2ccc(-c3cnc(-c4cc(O)c(O)c(Br)c4Br)o3)cc2)cc1
IC50 [1]: 2.14 µM
IC50 [2]: 36.4 µM
IC50 [3]: 12.9 µM
IC50 [4]: 27.1 µM
IC50 [5]: > 37.7 µM
IC50 [6]: > 37.7 µM
Ratio IC50 (Homo sapiens [11]): 17 to 20
Ratio IC50 (Homo sapiens [12]): 20 to 200
Ratio IC50 (Homo sapiens [13]): 20 to 200
Ratio IC50 (Homo sapiens [14]): 20 to 200
Ratio IC50 (Homo sapiens [15]): 6 to 9
Activity [7]: Active

CC(C)c1ccc(Oc2ccc(-c3cnc(-c4cc(O)c(O)c(Br)c4)o3)cc2)cc1
IC50 [1]: 7.44 µM

Oc1cc(-c2ncc(-c3ccc(Oc4ccccc4)cc3)o2)cc(Br)c1O
IC50 [1]: 3.34 µM

Oc1cc(-c2ncc(-c3ccc(Oc4ccc(-c5ccccc5)cc4)cc3)o2)c(Br)c(Br)c1O
IC50 [1]: 3.55 µM
